Assay results published in ChEMBL document CHEMBL3751676, “Combating P-glycoprotein-mediated multidrug resistance with 10-O-phenyl dihydroartemisinin ethers in MCF-7 cells” (Eur J Med Chem, 2016).
Calls of active or inactive are those of the source. No cut-off for these calls is given here.

Legend:
MDR1 (ABCB1) [1] = biological target: T1, MDR1 (ABCB1) (Homo sapiens, UniProt P08183); assay: Activity at MDR1 (unknown origin) expressed in MDCK cells assessed as permeability across apical to basolateral after 90 mins by LC-MS/MS analysis; assay type: ADME, cell-based
T1 sequence (P08183 whole entry): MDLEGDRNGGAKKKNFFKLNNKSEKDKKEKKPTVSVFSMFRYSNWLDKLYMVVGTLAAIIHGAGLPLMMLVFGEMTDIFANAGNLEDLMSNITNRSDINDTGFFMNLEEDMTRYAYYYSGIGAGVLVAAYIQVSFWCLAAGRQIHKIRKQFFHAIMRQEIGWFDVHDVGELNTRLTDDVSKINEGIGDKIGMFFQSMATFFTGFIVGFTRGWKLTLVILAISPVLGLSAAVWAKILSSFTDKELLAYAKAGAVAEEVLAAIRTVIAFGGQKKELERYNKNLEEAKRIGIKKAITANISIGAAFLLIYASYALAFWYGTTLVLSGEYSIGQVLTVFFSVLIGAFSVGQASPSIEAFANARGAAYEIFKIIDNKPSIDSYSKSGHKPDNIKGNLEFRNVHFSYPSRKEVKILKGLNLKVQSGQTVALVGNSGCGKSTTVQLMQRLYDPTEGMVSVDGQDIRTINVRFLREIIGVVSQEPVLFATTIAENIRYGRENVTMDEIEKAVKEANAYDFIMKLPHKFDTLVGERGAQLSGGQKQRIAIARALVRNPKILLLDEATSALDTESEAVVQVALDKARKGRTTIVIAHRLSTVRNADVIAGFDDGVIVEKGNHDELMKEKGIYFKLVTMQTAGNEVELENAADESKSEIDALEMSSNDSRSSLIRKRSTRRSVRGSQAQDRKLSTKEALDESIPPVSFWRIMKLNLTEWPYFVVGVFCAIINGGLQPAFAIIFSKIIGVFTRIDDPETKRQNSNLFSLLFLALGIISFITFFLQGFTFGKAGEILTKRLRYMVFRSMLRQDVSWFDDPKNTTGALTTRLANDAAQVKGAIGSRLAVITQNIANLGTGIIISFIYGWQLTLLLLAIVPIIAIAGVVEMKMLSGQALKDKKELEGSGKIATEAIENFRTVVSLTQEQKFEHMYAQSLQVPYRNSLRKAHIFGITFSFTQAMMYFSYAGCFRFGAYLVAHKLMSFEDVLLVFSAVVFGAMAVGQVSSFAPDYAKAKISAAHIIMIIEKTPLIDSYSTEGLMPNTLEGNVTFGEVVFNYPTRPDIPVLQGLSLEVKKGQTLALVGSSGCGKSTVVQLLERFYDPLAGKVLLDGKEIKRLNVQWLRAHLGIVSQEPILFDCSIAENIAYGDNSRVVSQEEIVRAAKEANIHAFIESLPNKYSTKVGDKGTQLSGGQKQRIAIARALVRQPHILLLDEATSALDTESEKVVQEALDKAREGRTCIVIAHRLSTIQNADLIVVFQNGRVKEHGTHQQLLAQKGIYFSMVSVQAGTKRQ

MDR1 (ABCB1) [2] = biological target: T1, MDR1 (ABCB1); assay: Activity at MDR1 (unknown origin) expressed in MDCK cells assessed as permeability across basolateral to apical after 90 mins by LC-MS/MS analysis; assay type: ADME, cell-based
[3] = Permeability across apical to basolateral side in MDCK cells after 90 mins by LC-MS/MS analysis; assay type: ADME, cell-based, Canis lupus familiaris; details: dog
Method in brief: (§1)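 Wild-type MDCK cells on Transwell filters. Transport was run in HBSS pH 7.4 at 37 °C in A-B and B-A directions, and plates were separated after 90 min incubation. Efflux ratio is Papp(B-A)/Papp(A-B). Papp is reported as "<" when receiver concentrations were below the quantitation limit.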

[4] = Permeability across basolateral to apical side in MDCK cells after 90 mins by LC-MS/MS analysis; assay type: ADME, cell-based, Canis lupus familiaris; details: dog; method in brief: as §1
MDR1 (ABCB1) [5] = biological target: T1, MDR1 (ABCB1); assay: Activity at MDR1 (unknown origin) expressed in MDCK cells assessed as efflux ratio of permeability across basolateral to apical side over apical to basolateral side; assay type: ADME, cell-based
[6] = Efflux ratio of permeability across basolateral to apical side over apical to basolateral side in MDCK cells; assay type: ADME, cell-based, Canis lupus familiaris; details: dog; method in brief: as §1
MCF7 [7] = assay: Cell cycle arrest in human MCF7 cells assessed as accumulation at G1 phase at 0.25 uM after 48 hrs by propidium iodide staining based flow cytometry (reference value: 62.8%); assay type: functional
Method in brief: (§2)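 Cells treated for 24 h or 48 h, then trypsinized, fixed in ice-cold 70% ethanol and stained with propidium iodide for flow cytometry. Percentages of cells in G1 and sub-G1 are compared with untreated cells.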

MCF7 [8] = assay: Cell cycle arrest in human MCF7 cells assessed as accumulation at G1 phase at 0.5 uM after 48 hrs by propidium iodide staining based flow cytometry (reference value: 62.8 %); assay type: functional; method in brief: as §2
[9] = Cell cycle arrest in human MCF7/ADR cells assessed as accumulation at G1 phase at 0.05 uM after 24 hrs by propidium iodide staining based flow cytometry (reference value: 54.6 %); assay type: functional; details: NCI/ADR-RES; method in brief: as §2
[10] = Cell cycle arrest in human MCF7/ADR cells assessed as accumulation at G1 phase at 0.25 uM after 24 hrs by propidium iodide staining based flow cytometry (reference value: 54.6 %); assay type: functional; details: NCI/ADR-RES; method in brief: as §2
[11] = Cell cycle arrest in human MCF7/ADR cells assessed as accumulation at G1 phase at 0.05 uM after 48 hrs by propidium iodide staining based flow cytometry (reference value: 56.9 %); assay type: functional; details: NCI/ADR-RES; method in brief: as §2
[12] = Cell cycle arrest in human MCF7/ADR cells assessed as accumulation at G1 phase at 0.25 uM after 48 hrs by propidium iodide staining based flow cytometry (reference value: 56.9 %); assay type: functional; details: NCI/ADR-RES; method in brief: as §2
[13] = Cell cycle arrest in human MCF7/ADR cells assessed as accumulation at sub-G1 phase at 0.05 uM after 48 hrs by propidium iodide staining based flow cytometry (reference value: […]); assay type: functional; details: NCI/ADR-RES
[14] = Cell cycle arrest in human MCF7/ADR cells assessed as accumulation at sub-G1 phase at 0.25 uM after 48 hrs by propidium iodide staining based flow cytometry (reference value: […]); assay type: functional; details: NCI/ADR-RES
MCF7 [15] = assay: Downregulation of cyclin D1 expression in human MCF7 cells at 0.5 uM after 24 and 48 hrs by western blot analysis; assay type: functional, cell-based
Method in brief: (§3)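 Lysates from treated cells were immunoblotted. Membranes were blocked in 5% nonfat milk, incubated overnight at 4 C with antibodies to PARP, p27, cyclin D1 or cyclin B1, and detected by enhanced chemiluminescence.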

MCF7 [16] = assay: Effect on cleaved PARP level in human MCF7 cells at 0.5 uM after 24 and 48 hrs by western blot analysis; assay type: functional, cell-based; method in brief: as §3
MCF7 [17] = assay: Downregulation of cyclin B1 expression in human MCF7 cells at 0.5 uM after 24 and 48 hrs by western blot analysis; assay type: functional, cell-based; method in brief: as §3
MCF7 [18] = assay: Upregulation of p27 expression in human MCF7 Cells at 0.5 uM after 24 and 48 hrs by western blot analysis; assay type: functional, cell-based; method in brief: as §3
NCI/ADR-RES [19] = assay: Effect on cleaved PARP level in human MCF7/ADR cells at 0.1 uM after 24 and 48 hrs by western blot analysis; assay type: functional, cell-based; method in brief: as §3
[20] = Downregulation of cyclin D1 expression in human MCF7/ADR cells at 0.1 uM after 48 hrs by western blot analysis; assay type: functional, cell-based; details: NCI/ADR-RES; method in brief: as §3
[21] = Downregulation of cyclin B1 expression in human MCF7/ADR cells at 0.1 uM after 48 hrs by western blot analysis; assay type: functional, cell-based; details: NCI/ADR-RES; method in brief: as §3
NCI/ADR-RES [22] = assay: Effect on p27 expression in human MCF7/ADR cells at 0.1 uM after 48 hrs by western blot analysis; assay type: functional, cell-based; method in brief: as §3
MCF7 [23] = assay: Cell cycle arrest in human MCF7 cells assessed as accumulation at G1 phase after 24 and 48 hrs by propidium iodide staining based flow cytometry; assay type: functional; method in brief: as §2
MCF7 [24] = assay: Antiproliferative activity against human MCF7 cells after 96 hrs by MTT assay; assay type: functional; details: MCF7, 96 h
Method in brief: (§4)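 MTT: cells seeded at 1.5-4.0 × 10^4 cells/mL and incubated overnight at 37 C, then exposed to 5-9 concentrations (DMSO stocks diluted in growth medium; final DMSO ≤0.5%) for 96 h. MTT added at 0.5 mg/mL for a further 4 h at 37 C and the formazan dissolved. Inhibition calculated relative to control; GI50 estimated by curve fitting; 3-5 repeats, mean ± SD.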

[25] = Antiproliferative activity against human MCF7/ADR cells after 96 hrs by MTT assay; assay type: functional; details: NCI/ADR-RES; method in brief: as §4
NCI/ADR-RES [26] = assay: Selectivity index, ratio of GI50 for human MCF7 cells to GI50 for human MCF7/ADR cells; assay type: functional
MCF7 [27] = assay: Cell cycle arrest in human MCF7 cells assessed as accumulation at G1 phase at 0.25 uM after 24 hrs by propidium iodide staining based flow cytometry (reference value: 62.5 %); assay type: functional; method in brief: as §2
MCF7 [28] = assay: Cell cycle arrest in human MCF7 cells assessed as accumulation at G1 phase at 0.5 uM after 24 hrs by propidium iodide staining based flow cytometry (reference value: 62.5 %); assay type: functional; method in brief: as §2

SMILES | Papp A→B at 1.5 h (MDR1 (ABCB1) [1]) | Papp B→A at 1.5 h (MDR1 (ABCB1) [2]) | Papp A→B at 1.5 h [3] | Papp B→A at 1.5 h [4] | GI50 (MCF7 [24]) | GI50 [25] | RatioGI50 (NCI/ADR-RES [26]) | also measured
COCCc1ccc(OCC(O)CNC(C)C)cc1 (stereo not given) [METOPROLOL] | 22.2 ×10⁻⁶ cm/s | 23.7 ×10⁻⁶ cm/s | 24.3 ×10⁻⁶ cm/s | 18.5 ×10⁻⁶ cm/s |  |  |  | efflux ratio (MDR1 (ABCB1) [5]): 1.07; efflux ratio [6]: 0.76
C[C@H]1[C@@H](Oc2ccc(/C=C/C(=O)N3CCN(c4cccc(C(F)(F)F)c4)CC3)cc2)O[C@@H]2O[C@@]3(C)CC[C@H]4[C@H](C)CC[C@@H]1[C@@]24OO3 | < 1.83 ×10⁻⁶ cm/s | < 1 ×10⁻⁶ cm/s | < 1.82 ×10⁻⁶ cm/s | < 0.93 ×10⁻⁶ cm/s | 0.32 µM | 0.021 µM | 15.24 | Activity (MCF7 [7]): 82.3%; Activity (MCF7 [8]): 83.4%; Activity [9]: 71.5%; Activity [10]: 70.2%; Activity [11]: 65.2%; Activity [12]: 62.6%; Activity [13]: 2.4%; Activity [14]: 8.7%; inhibition (MCF7 [15]): Active; Activity (MCF7 [16]): inactive; inhibition (MCF7 [17]): Active; Activity (MCF7 [18]): Active; Activity (NCI/ADR-RES [19]): inactive; inhibition [20]: Active; inhibition [21]: Active; Activity (NCI/ADR-RES [22]): inactive; Activity (MCF7 [23]): Dose-dependent effect; Activity (MCF7 [27]): 70%; Activity (MCF7 [28]): 73.8%
C[C@H]1[C@@H](Oc2ccc(CN3CCN(c4ccc(F)cc4)CC3)cc2)O[C@@H]2O[C@@]3(C)CC[C@H]4[C@H](C)CC[C@@H]1[C@@]24OO3 | < 1.34 ×10⁻⁶ cm/s | < 0.85 ×10⁻⁶ cm/s | < 1.33 ×10⁻⁶ cm/s | < 0.83 ×10⁻⁶ cm/s | 0.53 µM | 0.025 µM | 21.2 | 
C[C@H]1[C@@H](Oc2ccc(/C=C/C(=O)N3CCN(c4ccccc4)CC3)cc2)O[C@@H]2O[C@@]3(C)CC[C@H]4[C@H](C)CC[C@@H]1[C@@]24OO3 |  |  |  |  | 0.11 µM | 0.051 µM | 2.16 | 
C[C@H]1[C@@H](Oc2ccc(CC(=O)N3CCN(c4ccc(F)cc4)CC3)cc2)O[C@@H]2O[C@@]3(C)CC[C@H]4[C@H](C)CC[C@@H]1[C@@]24OO3 |  |  |  |  | 0.29 µM | 0.044 µM | 7.11 | 
C[C@H]1[C@@H](Oc2ccc(CC(=O)N3CCN(c4cccc(C(F)(F)F)c4)CC3)cc2)O[C@@H]2O[C@@]3(C)CC[C@H]4[C@H](C)CC[C@@H]1[C@@]24OO3 |  |  |  |  | 0.26 µM | 0.041 µM | 6.34 | 
COc1ccccc1N1CCN(C(=O)/C=C/c2ccc(O[C@H]3O[C@@H]4O[C@@]5(C)CC[C@H]6[C@H](C)CC[C@@H]([C@H]3C)[C@@]46OO5)cc2)CC1 |  |  |  |  | 0.14 µM | 0.031 µM | 4.52 | 
C[C@H]1[C@@H](Oc2ccc(/C=C/C(=O)N3CCN(c4ccc(F)cc4)CC3)cc2)O[C@@H]2O[C@@]3(C)CC[C@H]4[C@H](C)CC[C@@H]1[C@@]24OO3 |  |  |  |  | 0.27 µM | 0.038 µM | 8.57 | 
C[C@H]1[C@@H](Oc2ccc(/C=C/C(=O)N3CCN(c4ccccn4)CC3)cc2)O[C@@H]2O[C@@]3(C)CC[C@H]4[C@H](C)CC[C@@H]1[C@@]24OO3 |  |  |  |  | 0.29 µM | 0.11 µM | 2.64 | 
C[C@H]1[C@@H](Oc2ccc(CN3CCN(c4cccc(C(F)(F)F)c4)CC3)cc2)O[C@@H]2O[C@@]3(C)CC[C@H]4[C@H](C)CC[C@@H]1[C@@]24OO3 |  |  |  |  | 0.22 µM | 0.033 µM | 6.67 | 
